Assay results taken from the RNAGym collection of RNA variant scans (doi:10.1038/nmeth.2970).

B1: GFP aptamer (parent)
chain: GCUUCUGGACUGCGAUGGGAGCACGAAACGUCGUGGCGCAAUUGGGUGGGGAAAGUCCUUAAAAGAGGGCCACCACAGAAGC

Variants of: B1
Assay: HiTS-RAP
Conditions: with EGFP
In short: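 Aptamer templates containing a T7 promoter and ter site were sequenced on an Illumina GAIIx flowcell, transcribed in situ with T7 RNA polymerase and halted with GST-Tus for 30 minutes at 37°C. Clusters were imaged after 30 minutes at room temperature with EGFP-mOrange at 0.04 nM to 625 nM in fivefold steps. Kd was obtained from per-lane weighted Hill fits to decay-corrected, sequencing-normalised, per-sequence mean intensities, geometrically averaged over lanes. Three lanes entered that average, and non-rising sequences were given 125 nM.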

Variant | Kd [nM]
GCUUCUGGACUGCGAUGGGAGCACGAAACGUCGUGGCGCAAUUGGGUGGAGAAAGUCCUUAAAAGAGGGCCACCACAGAAGC [G50A] | 68
GCUUCUGGACUGCGAUGGGAGCACGAAACGUCGUGGCGCAAUUGGGUGGCGAAAGUCCUUAAAAGAGGGCCACCACAGAAGC [G50C] | 67.7
GCUUCUGGACUGCGAUGGGAGCACGAAACGUCGUGGCGCAAUUGGGUGGGGAAAGGCCUUAAAAGAGGGCCACCACAGAAGC [U56G] | 3.15
GCUUCUGGACUGCGAUGGGAGCACGAAACGUCGUGGCGCAAUUGGGUGGGGAAAGCCCUUAAAAGAGGGCCACCACAGAAGC [U56C] | ≥ 125
GCUUCUGGACUGCGAUGGGAGCACGAAACGUCGUGGCGCAAUUGGGUGGGGAAAGACCUUAAAAGAGGGCCACCACAGAAGC [U56A] | ≥ 125
GCUUCUGGACUGCGAUGGGAGCACGAAACGUCGUGGCGCAACUGGGCGGGGAAAGUCCUUAAAAGAGGGCCACCACAGAAGC [U42C U47C] | 19.6
GCUUCUGGACUGCGAUGGGAGCACGAAACGUCGUGGCGCAGUUGGGCGGGGAAAGUCCUUAAAAGAGGGCCACCACAGAAGC [A41G U47C] | 2.42
GCUUCUGGACUGCGAUGGGAGCACGAAACGUCGUGGCGCAAUUGGGUGGGGAAAGUCUUUAAAAGAGGGCCAUCACAGAAGC [C58U C73U] | 0.976
GCUUCUGGACUGCGAUGGGAGCACGAAACGUCGUGGCGCAGUUGGGUGGGGAAAGUCCUUAAAAGAGGGCCACUACAGAAGC [A41G C74U] | 5.07
GCUUCUGGACUGCGAUGGGAGCACGAAACGUCGUGGCGCAAUUGGGUGGGGAAAGUUCUUAAAAGAGGGCCACCACAGAAGC [C57U] | ≥ 125
GCUUCUGGACUGCGAUGGGAGCACGAAACGUCGUGGCGCAAUUGGGUGGGGAAAGUACUUAAAAGAGGGCCACCACAGAAGC [C57A] | ≥ 125
GCUUCUGGACUGCGAUGGGAGCACGAAACGUCGUGGCGCAAUUGGGUGGGGAAAGUGCUUAAAAGAGGGCCACCACAGAAGC [C57G] | ≥ 125
GCUUCUGGACUGCGAUGGGAGCACGAAACGUCGUGGCGCAAUUGGGCGGGGAAAGUCCUUAAAAGAGGGCCACCACAGAAGC [U47C] | 8.1
GCUUCUGGACUGCGAUGGGAGCACGAAACGUCGUGGCGCAAUUGGGGGGGGAAAGUCCUUAAAAGAGGGCCACCACAGAAGC [U47G] | 5.28
GCUUCUGGACUGCGAUGGGAGCACGAAACGUCGUGGCGCAAUUGGGAGGGGAAAGUCCUUAAAAGAGGGCCACCACAGAAGC [U47A] | 8.14
GCUUCUGGACUGCGAUGGGAGCACGAAACGUCGUGGCGCAAUUGGUUGGGGAAAGUCCUUAAAAGAGGGCCACCACAGAAGC [G46U] | 29.2
GCUUCUGGACUGCGAUGGGAGCACGAAACGUCGUGGCGCAAUUGGAUGGGGAAAGUCCUUAAAAGAGGGCCACCACAGAAGC [G46A] | 18.7

Variant | Kd [nM]
GCUUCUGGACUGCGAUGGGAGCACGAAACGUCGUGGCGCAAUUGGCUGGGGAAAGUCCUUAAAAGAGGGCCACCACAGAAGC [G46C] | 58.8
GCUUCUGGACUGCGAUGGGAGCACGAAACGUCGUGGCGCAAUUCGGUGGGGAAAGUCCUUAAAAGAGGGCCACCACAGAAGC [G44C] | 34.8
GCUUCUGGACUGCGAUGGGAGCACGAAACGUCGUGGCGCAAUUAGGUGGGGAAAGUCCUUAAAAGAGGGCCACCACAGAAGC [G44A] | 5.26
GCUUCUGGACUGCGAUGGGAGCACGAAACGUCGUGGCGCAAUUUGGUGGGGAAAGUCCUUAAAAGAGGGCCACCACAGAAGC [G44U] | 93.2
GCUUCUGGACUGCGAUGGGAGCACGAAACGUCGUGGCGCAAUUGGGUGGGAAAAGUCCUUAAAAGAGGGCCACCACAGAAGC [G51A] | 8.55
GCUUCUGGACUGCGAUGGGAGCACGAAACGUCGUGGCGCAAUUGGGUGGGUAAAGUCCUUAAAAGAGGGCCACCACAGAAGC [G51U] | 28.8
GCUUCUGGACUGCGAUGGGAGCACGAAACGUCGUGGCGCAAUUGGGUGGGCAAAGUCCUUAAAAGAGGGCCACCACAGAAGC [G51C] | ≥ 125
GCUUCUGGACUGCGAUGGGAGCACGAAACGUCGUGGCGCAAUUGGGCGGGGAAAGUCUUUAAAAGAGGGCCACCACAGAAGC [U47C C58U] | 2.94
GCUUCUGGACUGCGAUGGGAGCACGAAACGUCGUGGCGCAGUUGGGUGGGGAAAGUCCUUAAAAGAGGGCCACCACGGAAGC [A41G A77G] | 7.24
GCUUCUGGACUGCGAUGGGAGCACGAAACGUCGUGGCGCAAUUGGGCGGGGAAAGUCCUUAAAAGAGGGCCACCACAGGAGC [U47C A79G] | 62.1
GCUUCUGGACUGCGAUGGGAGCACGAAACGUCGUGGCGCAAUUGGGUGGGGUAAGUCCUUAAAAGAGGGCCACCACAGAAGC [A52U] | ≥ 125
GCUUCUGGACUGCGAUGGGAGCACGAAACGUCGUGGCGCAAUUGGGUGGGGCAAGUCCUUAAAAGAGGGCCACCACAGAAGC [A52C] | 43.6
GCUUCUGGACUGCGAUGGGAGCACGAAACGUCGUGGCGCAAUUGGGUGGGGGAAGUCCUUAAAAGAGGGCCACCACAGAAGC [A52G] | 12.3
GCUUCUGGACUGCGAUGGGAGCACGAAACGUCGUGGCGCAAUUGGGUGGGGAAAUUCCUUAAAAGAGGGCCACCACAGAAGC [G55U] | 9.31
GCUUCUGGACUGCGAUGGGAGCACGAAACGUCGUGGCGCAAUUGGGUGGGGAAACUCCUUAAAAGAGGGCCACCACAGAAGC [G55C] | 50.8
GCUUCUGGACUGCGAUGGGAGCACGAAACGUCGUGGCGCAAUUGGGUGGGGAAAAUCCUUAAAAGAGGGCCACCACAGAAGC [G55A] | ≥ 125
GCUUCUGGACUGCGAUGGGAGCACGAAACGUCGUGGCGCAACUGGGUGGGGAAAGUCCUUAAAAGAGGGCCACCACGGAAGC [U42C A77G] | 13.7
